In all, about 360,000 compounds went through this assay and about 1,700 (0.47%) were called active. This is one part of a sample in which actives are shown more often than they occur.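 Rule for the calls: active = inhibition above its plate's cutoff, the mean of tested wells on that plate plus 3 SD (cut at about 29% in these data); inactive = the rest.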
Biological target: Melanocortin receptor 4 (Homo sapiens) (UniProt P32245)
Experiment: blockers of MC4R Gs-cAMP response – cell-based, TR-FRET, antagonist arm of biased-ligand search, primary screen (AID 540295);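 note: 0% = Melanotan II alone and 100% = Melanotan II plus saturating MCL0020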
Settings: MC4R-expressing cells, MTII-stimulated cAMP, LANCE TR-FRET; at 6.5 µM; stronger effect = higher value
Outline: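 material = U2OS cells stably expressing human melanocortin 4 receptor (MC4R) | also added = Melanotan II challenge | dosing = single nominal compound dose of 6.5 µM | detection = TR-FRET with Eu-cAMP and labeled anti-cAMP, 671 nm | replication = singlicate | timing = compound 30 min, challenge 1 h, detection 1 h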

Chain of Melanocortin receptor 4 (Homo sapiens) (P32245 whole entry, looked up): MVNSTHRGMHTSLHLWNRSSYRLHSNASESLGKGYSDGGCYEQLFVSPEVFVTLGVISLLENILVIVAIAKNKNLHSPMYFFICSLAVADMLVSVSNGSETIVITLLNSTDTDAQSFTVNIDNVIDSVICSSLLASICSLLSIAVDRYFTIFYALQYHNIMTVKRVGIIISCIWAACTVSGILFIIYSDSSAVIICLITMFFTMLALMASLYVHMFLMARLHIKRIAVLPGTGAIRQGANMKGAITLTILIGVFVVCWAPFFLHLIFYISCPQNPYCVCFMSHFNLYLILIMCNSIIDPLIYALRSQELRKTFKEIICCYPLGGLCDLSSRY

Structure (SMILES) | inhibition
COC(=O)c1c(NC(=O)CCN2CCOCC2)sc2c1CCCC2 | -12.7% (inactive)
O=C(NNS(=O)(=O)c1c(F)cc(F)c(Cl)c1F)C12CC3CC(CC(C3)C1)C2 | -0.65% (inactive)
COc1ccc(Cl)cc1-c1cc(C(=O)Nc2cc(OC)c(OC)c(OC)c2)[nH]n1 | 29.8% (active)
CCOc1ccc(S(=O)(=O)NCc2ccc3c(c2)OCO3)cc1C | 3.78% (inactive)
O=C(c1ccccc1)N1CCN(c2cc(-c3ccccc3)nc3cc(-c4cccc(Cl)c4)nn23)CC1 | 1.52% (inactive)
Cc1cc(=O)oc2cc(NC(=O)C3CC(=O)N(Cc4ccccc4)C3)ccc12 (centres undefined) | 15.7% (inactive)
CCC1(C)Cc2c(sc3[nH]c(=S)n(Cc4ccccc4)c(=O)c23)CO1 (centres undefined) | 3.15% (inactive)
COc1cc(C(=O)NCc2ccc(-n3cccc3)cc2)cc(OC)c1OC | 5.76% (inactive)
Cc1sc2nc(-c3ccccc3F)oc(=O)c2c1C | 2.06% (inactive)
Cc1ccc(Cl)cc1-c1ccc(/C=N/n2cnnc2)o1 | -0.99% (inactive)
O=S(=O)(Cc1noc(-c2ccc(OC(F)(F)F)cc2)n1)c1ccc(F)cc1 | 4.42% (inactive)
Cc1ccc(Sc2cc(C(=O)c3ccccc3C(=O)O)ccc2[N+](=O)[O-])cc1 | -7.09% (inactive)
COc1ccc(NC(=O)CN2C(=O)NC(C)(c3ccccc3)C2=O)cn1 (centres undefined) | -0.87% (inactive)
COc1ccc(S(=O)(=O)NC(=O)C2(C)CCN2C(=O)c2ccccc2CCc2ccccc2)cc1 (centres undefined) | -3.11% (inactive)
O=C(N/C(=C\c1ccc(O)cc1)C(=O)N1CCCCC1)c1ccccc1 | 2.84% (inactive)
Cc1ccc(C)c(NS(=O)(=O)c2ccc(OCC(=O)NCc3cccnc3)cc2)c1 | -2.79% (inactive)
COC(=O)[C@]1(CC(C)C)N[C@H](c2ccc(SC3CCCCC3)cc2)[C@@H]2C(=O)N(C)C(=O)[C@@H]21 | 4.32% (inactive)
NC1=NC(=O)S/C1=C\c1ccc(O)cc1 | -45.1% (inactive)
C=CC(=O)OCCOCCOCCOCCOC(=O)C=C | -0.74% (inactive)
CN(CCC#N)c1ncnc2scc(-c3ccccc3)c12 | -6.59% (inactive)
Cc1ccc(S(=O)(=O)CCC(=O)OCc2ccccc2)cc1 | 3.4% (inactive)
COc1ccc(-c2ccc(CCC(=O)O)n2-c2ccc(O)cc2)cc1 | 1% (inactive)

Structure (SMILES) | inhibition
O=C1/C(=C\c2ccc([N+](=O)[O-])cc2)CS(=O)(=O)C/C1=C/c1ccc([N+](=O)[O-])cc1 | 34.6% (active)
O=C(Nc1ccccc1)c1nnsc1S(=O)(=O)c1ccc(Cl)cc1 | 22.3% (inactive)
CCn1c2ccccc2c2cc(NC(=O)C/C(C)=N/NC(=O)c3ccccc3N)ccc21 | 28.8% (active)
O=C(N/N=C\c1ccc(-c2ccc(Cl)c(Cl)c2)o1)C(=O)N1CCCC1 | 4.11% (inactive)
Cc1ccc(S(=O)(=O)Nc2nc(C)cc(-n3nc(C)cc3C)n2)cc1 | 14.3% (inactive)
COC(=O)C1=C(C(=O)OC)C(c2cc([N+](=O)[O-])ccc2O)c2sc(=O)[nH]c2S1 (centres undefined) | 33.3% (active)
CN(C)c1ccc(C2Nc3ccccc3C(=O)N2NS(=O)(=O)c2ccccc2)cc1 (centres undefined) | -6.61% (inactive)
O=[N+]([O-])/C=C/c1ccc2c(ccn2Cc2ccccc2)c1 | 46.2% (active)
CCOC(=O)N1CCN(Cc2nnc(-c3ccccc3Cl)o2)CC1 | 2.09% (inactive)
O=C(OCC(=O)N1CCCCCC1)c1ccc(Cl)nc1 | 2.21% (inactive)
COC(=O)COc1ccc2c(=O)c(Oc3ccccc3Br)coc2c1 | 11% (inactive)
CCOc1ccc(CCNC(=O)CN2C(=O)NC3(CCc4ccccc43)C2=O)cc1OCC (centres undefined) | 7.52% (inactive)
Cn1c(=O)[nH]c(=O)c2c1nc(CN1CCN(c3ccccc3F)CC1)n2CCc1ccccc1 | 4.45% (inactive)
N#Cc1c(-c2cccs2)nc(SCC(=O)c2ccc(Br)cc2)[nH]c1=O | 39.6% (active)
COC(=O)c1ccccc1NC(=O)Cc1ccccc1OC | 18.4% (inactive)
CSc1nnc(NC(=O)c2nc(S(=O)(=O)Cc3ccc(C)cc3)ncc2Cl)s1 | 44.6% (active)
CCN(CC(=O)NCCCN1CCOCC1)S(=O)(=O)c1cc(Cl)ccc1Cl | 30.2% (active)
COc1ccc(/C=C(\C#N)C(=O)NCCCn2ccnc2)cc1 | 6.52% (inactive)
O=C(CSc1nc2ccc(Nc3nc(N4CCOCC4)nc(N4CCOCC4)n3)cc2s1)NCc1ccco1 | 29.5% (active)
Cc1ccccc1N1CCN(C2CCCN(C(=O)c3cn4c(C)cccc4n3)C2)CC1 (centres undefined) | -0.92% (inactive)
COc1cccc(OC)c1C(=O)Nc1c(C(=O)N2CCN(c3ccccn3)CC2)oc2ccccc12 | 36.6% (active)
CCc1nnc(NC(=O)[C@@H](NC(=O)c2cccc(C)c2)C(C)C)s1 | 2.22% (inactive)

Structure (SMILES) | inhibition
COc1ccccc1-c1nnc(NC(=O)c2cccc(N3C(=O)CCC3=O)c2)o1 | 17.9% (inactive)
COc1cc([N+](=O)[O-])ccc1NC(=O)COC(=O)CCOc1ccc(C)cc1 | 7.73% (inactive)
COc1ccc(CCCNC(=O)C2Cc3c(-c4cccc(C(N)=O)c4)ccnc3O2)cc1 (centres undefined) | 2.69% (inactive)
O=C(CSc1c2c(nc3ccc(Cl)cc13)CCCC2)NCc1ccco1 | 11.1% (inactive)
CCOC(=O)c1c(NC(=O)COC(=O)c2ccc(S(=O)(=O)C(F)F)cc2)sc(C(=O)N(C)C)c1C | 8.14% (inactive)
O=C(CN1CCCSc2ccccc21)N1CCN(S(=O)(=O)c2cccc(F)c2)CC1 | 5.01% (inactive)
O=C(COC(=O)c1cnc(Cl)c(Cl)c1)NCc1ccco1 | 10.1% (inactive)
Cc1ccc(CSc2nnc(-c3cnccn3)n2C)cc1 | 29.1% (active)
O=C(COC(=O)c1c2c(nc3ccccc13)CCCC2)c1ccc(Br)s1 | 33.9% (active)
Cc1ccc(N(C(=O)c2snc(C(N)=O)c2N)C(C(=O)NCC2CCCO2)c2c[nH]c3ccccc23)cc1 (centres undefined) | 21.4% (inactive)
COc1ccc2sc(-c3ccc(S(C)(=O)=O)cc3)c(C#Cc3cncn3C)c2c1 | 12.3% (inactive)
COc1ccc(NS(=O)(=O)c2ccc(C)c(C(=O)NNC(=O)c3csc(N4CCOCC4)n3)c2)cc1 | -2.21% (inactive)
O=C1NC(c2ccccc2)CCC1(Cl)Cl (centres undefined) | 3.93% (inactive)
CC(=O)Nc1ccc(C=Cc2ccc([N+](=O)[O-])cc2)cc1 | 1.16% (inactive)
O=C(NCc1cccnc1)c1cc(S(=O)(=O)N2CCOCC2)c(Cl)cc1Cl | 2.73% (inactive)
COc1ccccc1NC(=O)/C=C/C(N)=O | 21% (inactive)
CCN(CC)C(=O)C1CCCN(Cc2cccc(Cl)c2)C1 (centres undefined) | -1.5% (inactive)
O=C(NCCc1c[nH]c2ccccc12)c1cccc(Br)c1 | 31.5% (active)
Cc1cc(C(=O)N2CCN(c3ccccn3)CC2)c(C)o1 | -0.72% (inactive)
Cc1ccc(SC(C)C(=O)NCc2ccc(F)cc2)cc1 (centres undefined) | -3.51% (inactive)
COc1ccc(CCNC(=O)c2cnc(Cl)c(Cl)c2)cc1 | 29.6% (active)
Cc1c(Cl)cccc1NC(=O)NCc1ccc(C)n1C | 5.07% (inactive)

Structure (SMILES) | inhibition
Cc1ccc(C)c(N2CCN(C(=O)CCc3nc(-c4cccc(C(F)(F)F)c4)no3)CC2)c1 | -2.59% (inactive)
Cc1cccc(-n2ncc(Cl)c(Cl)c2=O)c1 | 27.8% (inactive)
O=C(O)C(=Cc1ccc([N+](=O)[O-])cc1)CCc1ccccc1 | -2.43% (inactive)
Cc1cccc(-c2nc3c(c(SCC(=O)N4CCOCC4)n2)CCCC3)c1 | 3.91% (inactive)
S=C(NC1CCCCC1)NN1CCOCC1 | 7.17% (inactive)
[O-][n+]1onc2c1CCc1[nH]c(-c3ccccc3)nc1-2 | 2.02% (inactive)
Cc1ccc(S(=O)(=O)CCC(=O)OCC(=O)N(C)C2CCS(=O)(=O)C2)cc1 (centres undefined) | 0.56% (inactive)
Cc1nnc(N/N=C/C2CC=CCC2)[nH]c1=O (centres undefined) | 33.9% (active)
COc1ccc(C(C[N+](=O)[O-])n2nc(C)cc2C)cc1 (centres undefined) | 46.6% (active)
Cc1cc(-n2cnc(-c3cn(C)nc3C)n2)no1 | 3.28% (inactive)
O=C1CCC([N+](=O)[O-])C(c2ccccc2Br)N1 (centres undefined) | 25.1% (inactive)
CCOc1ccc(OCC(=O)Nc2c3c(nn2C(C)(C)C)CS(=O)(=O)C3)cc1 | 1.77% (inactive)
COC(=O)[C@H](Cc1ccccc1)NC(=O)[C@@H]1C[C@H]1[C@@H](NC(=O)OCc1ccccc1)c1ccccc1 | 29.7% (active)
CSc1ccc(C#N)cc1NC(=O)c1ccc(Cl)cc1 | 2.18% (inactive)
Cc1cc(=O)c2ccc(NC(=O)c3ccccc3)cc2[nH]1 | 0.31% (inactive)
COCCCNC(=O)/C(C#N)=C/c1c(N2CCCCCC2)nc2ccccn2c1=O | 31% (active)
CN(C)C(=O)c1cccc(-c2cnc3c(NC=O)cc(-c4ccc(F)cc4)cn23)c1 | -2.24% (inactive)
O=C(CN1CCCC1)Nc1sc2c(c1C(=O)Nc1ccccc1)CCCC2 | -1.77% (inactive)
COc1ccc(-n2nc(C(=O)Nc3cc(OC)c(OC)c(OC)c3)c3ccccc3c2=O)c(OC)c1 | 31.6% (active)
COc1ccc2c(c1)C(=O)Nc1cc(Cl)ccc1N2 | -3.19% (inactive)
Cc1ccc(NC(=O)COC(=O)C2CC2)cc1S(=O)(=O)N1CCOCC1 | 5.97% (inactive)
C=CCn1c2ccccc2c2nnc(SCc3[nH]c(=O)[nH]c3C(=O)CCCCC(=O)OCC)nc21 | -12.2% (inactive)

Structure (SMILES) | inhibition
Cc1ccc2c(c1)C1CN(C)CCC1N2S(=O)(=O)c1ccc(Oc2ccc([N+](=O)[O-])cc2)cc1 (centres undefined) | 2.73% (inactive)
CC(C)Oc1ccc(/C=C(\NC(=O)/C=C/c2ccco2)C(=O)NCCc2nc3ccccc3[nH]2)cc1 | 28.9% (active)
COc1cccc(NC(=O)c2ccccc2N(Cc2ccccc2)S(C)(=O)=O)c1 | 4.09% (inactive)
Cc1ccc(Sc2ccc(NC(=O)c3ccc(F)cc3)cc2C#N)cc1 | 33.5% (active)
Cc1cccc(-c2cnc(C(O)c3ccc4ccccc4c3)[nH]2)c1 (centres undefined) | 5.06% (inactive)
COc1ccc(-c2ccc3c(c2)C2CC3CCN2CCC#N)cc1 (centres undefined) | 8.84% (inactive)
CC(=O)CSc1nc(CCc2ccccc2)c(C#N)c(=O)[nH]1 | 7.06% (inactive)
Cc1ccc(C)c(NC(=O)CN(C)C(=O)COc2ccc3ccccc3c2)c1 | 2.76% (inactive)
COc1ccc(C(=O)N2CCCCC2c2cc(C(=O)Nc3ccc(F)c(Cl)c3)no2)cc1 (centres undefined) | 16.2% (inactive)
CCc1ccc2oc(=O)cc(CN3CCCCC3C)c2c1 (centres undefined) | 10.6% (inactive)
Cc1ccccc1SCC(=O)OCC(=O)N1CC(=O)Nc2ccccc21 | 0.86% (inactive)
O=C1C=CC(=O)N1c1ccc(N2CCCCC2)cc1 | 43.8% (active)
C[C@@H](NC(=O)c1nc[nH]c1C(=O)N1CCN(C(=O)OC(C)(C)C)CC1)c1ccccc1 | 15.2% (inactive)
CC(=O)Oc1ccc(-c2cccc(C(=O)N3CCCCC3)c2)cc1 | -4.05% (inactive)
O=C(c1ccc2c(c1)C(=O)N(c1ccc(Cl)cc1)C2=O)N1CCN(c2ccccn2)CC1 | 7.23% (inactive)
NC(=O)CSc1nnc(NC(=O)c2ccc(Br)o2)s1 | -2.81% (inactive)
OC(CN1C2=NCCCN2c2ccccc21)c1ccc(Br)cc1 (centres undefined) | -7.35% (inactive)
COc1ccc(CCNC(=O)CSCc2ccc(Br)cc2)cc1OC | 1.08% (inactive)
COC(=O)/C(=C1\Oc2ccc(C(C)(C)C)cc2S1)C(F)(F)F | 13.2% (inactive)
Cc1ccccc1N1CC(C(=O)Nc2ccc3c(c2)OCO3)CC1=O (centres undefined) | 8.22% (inactive)
COc1cc(OC)cc(-c2sc3ccc(OC)cc3c2-c2ccc3cc[nH]c3c2)c1 | 13% (inactive)

— PubChem BioAssay AID540295 (The Scripps Research Institute Molecular Screening Center, 2011)
